Assays:
Format in all cases: functional
Rattus norvegicus = assay: Antiinflammatory activity relative to phenyl butazone as 1 in rat carrageenan paw edema assay
In short: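 Female rats, 80–90 g, six per dose group, at least four dose levels. Test agent given orally 1 h before carrageenan injection into one hind paw, in vehicle of 0.9% NaCl, 0.5% Na carboxymethylcellulose, 0.4% polysorbate 80, 0.9% benzyl alcohol, 97.3% water. Rats killed 4 h after dosing and both hind paws weighed. Potency relative to phenylbutazone from dose-response of % weight increase of treated over untreated paw, by analysis of variance.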

Mus musculus [1] = species: Mus musculus; assay: Analgesic activity relative to aspirin as 1 in 8 mice phenylquinone writhing assay
In short: (§1)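 Male mice, 18–20 g, dosed orally with test agent in aqueous vehicle (0.9% NaCl, 0.5% Na carboxymethylcellulose, 0.4% polysorbate 80, 0.9% benzyl alcohol, 97.3% water) 20 min before intraperitoneal phenylquinone. Writhing observed over the following 10 min. Potency relative to aspirin taken from dose-response plots by analysis of variance.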

Mus musculus [2] = species: Mus musculus; assay: Analgesic activity relative to aspirin as 1 in 24 mice phenylquinone writhing assay; in short: as §1
Mus musculus [3] = species: Mus musculus; assay: Analgesic activity relative to aspirin as 1 in 32 mice phenylquinone writhing assay; in short: as §1
Mus musculus [4] = species: Mus musculus; assay: Analgesic activity relative to aspirin as 1 in 16 mice phenylquinone writhing assay; in short: as §1

## O=C(O)Cc1ccc2c(c1)NCc1ccccc1C2=O
Rattus norvegicus
  Relative activity: 29
Mus musculus [1]
  Relative activity: <0.7

## CC(C(=O)O)c1ccc2c(c1)N(C)Cc1ccccc1C2=O (centres undefined)
Mus musculus [2]
  Relative activity: 1
Rattus norvegicus
  Relative activity: 11

## CN1Cc2ccccc2C(=O)c2ccc(CC(=O)O)cc21
Rattus norvegicus
  Relative activity: 7
Mus musculus [3]
  Relative activity: <0.2

## COc1ccc2c(c1)CNc1cc(CC(=O)O)ccc1C2=O
Rattus norvegicus
  Relative activity: <0.1
Mus musculus [1]
  Relative activity: <0.2

## CC(=O)N1Cc2ccccc2C(=O)c2ccc(CC(=O)O)cc21
Rattus norvegicus
  Relative activity: <0.3
Mus musculus [1]
  Relative activity: <0.2

## COc1ccc2c(c1)CN(C)c1cc(CC(=O)O)ccc1C2=O
Rattus norvegicus
  Relative activity: 6.7
Mus musculus [4]
  Relative activity: <0.5

## CCN1Cc2ccccc2C(=O)c2ccc(CC(=O)O)cc21
Rattus norvegicus
  Relative activity: 2.3
Mus musculus [4]
  Relative activity: <0.2
